Experimental data: article PMC6148440 (Journal of Medicinal Chemistry, 2018)
Values joined by “and” are separate entries in the source; they are usually repeats but may differ in a detail not shown here. Equal entries are not always repeated.

Tests used:
[1] = Calculated LD50 on mice, extrapolated from zebrafish embryo LC50; details: mouse
P. falciparum [2] = experiment: In vitro antimalarial activity, [3H]-hypoxanthine incorporation; assay type: cell-based, P. falciparum (3D7 strain)
Outline: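 Infected erythrocytes were used at 1.5% final hematocrit and 0.6% parasitemia in RPMI 1640 with 10% AB human serum. Compounds were dissolved in DMSO and diluted in medium, with final DMSO ≤0.25%. After 48 h at 37 °C, 0.6 μCi [3H]-hypoxanthine was added per well for 18 h. Cells were harvested onto glass-fibre filters for scintillation counting. Uninfected-erythrocyte background was subtracted, and IC50 was taken as 50% growth inhibition.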

L. major promastigotes = experiment: In vitro antileishmanial activity, promastigote drug susceptibility; assay type: cell-based, L. major (MHOM/IL/80/Friedlin); details: for SI L. major: selectivity index IC50(MRC-5)/IC50(parasite)
Outline: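 Promastigotes at 1 × 10^6/mL were cultured in modified RPMI-1640 with 10% hiFBS. They were exposed to increasing compound concentrations for 72 h at 28 °C. Proliferation was measured by MTT, with absorbance read at 540 nm.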

[3] = tested on: bloodstream forms of T. brucei brucei; experiment: In vitro antitrypanosomal activity, bloodstream forms; assay type: cell-based, T. brucei brucei S427 (S16); details: for IC50: Trypanosoma brucei, 72 h, read-out: IC50 parasite T. brucei; for SI T. brucei: selectivity index IC50(MRC-5)/IC50(parasite)
Outline: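 Bloodstream forms were kept in HMI-9 with 10% hiFBS at 37 °C, 5% CO2. Parasites at 1 × 10^4/mL were exposed to increasing compound concentrations for 72 h under the same conditions. Proliferation was read by alamarBlue fluorescence (excitation 550, emission 590 nm), and IC50 was derived from this.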

[4] = tested on: HT-29, MCF-7, and HeLa cancer cells; details: cited from earlier work
P. falciparum [5] = details: read-out: concentration inhibiting 50% growth of P. falciparum; cited from earlier work
[6] = tested on: MRC-5 human nontumoral lung cell line; details: read-out: IC50 MRC-5; MRC-5 control cell line, MTT, 72 h; cited from earlier work
[7] = Acute toxicity assay on zebrafish embryos; assay type: in vivo, zebrafish (Danio rerio), strain AB; details: AB, zebrafish, in vivo
Outline: (§1)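 Embryos of strain AB were collected in E3 medium and sorted at 3 hpf, with 20 healthy embryos per condition. Medium was replaced by compound in 0.1% DMSO/E3, made from a 100 mM DMSO stock, at five log concentrations, either 0.01–100 μM or 0.1 μM–1 mM. Embryos were held at 28.5 °C from 3 to 96 hpf, and coagulated eggs were removed at 24 h. LC50 came from a sigmoidal fit of mortality. Controls were 0.1% DMSO in triplicate (repeat if mortality >20%) and DEAB at 0.1 μM–1 mM.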

zebrafish embryos = experiment: Acute toxicity assay on zebrafish embryos; assay type: in vivo, zebrafish (Danio rerio), strain AB; details: zebrafish embryos, 96 hpf; mortality score >20% assumed as the effect
Outline: as §1

SMILES | LD50 [1] | SI L. major (L. major promastigotes) | IC50 [3] [nM] | SI T. brucei [3] | further results
CN(C)CCCN1C(=O)c2ccc3c4c(c(NCc5cn(CCO[C@H]6O[C@H](CO)[C@@H](O)[C@H](O)[C@@H]6O)nn5)cc(c24)C1=O)C(=O)N(CCCN(C)C)C3=O [Compound 5, α-manC2-NDI] | > 630 µmol/kg and > 609 mg/kg |  |  |  | 
CN(C)CCCN1C(=O)c2ccc3c4c(c(NCc5cn(CCO[C@@H]6O[C@H](CO)[C@@H](O)[C@H](O)[C@H]6O)nn5)cc(c24)C1=O)C(=O)N(CCCN(C)C)C3=O [Compound 6, β-glcC2-NDI] | > 630 µmol/kg and > 609 mg/kg | 1.3 | 17 ± 9 | 41.8 | fold more active than compound 1 against P. falciparum (P. falciparum [2]): 5 fold; fold more active than compound 1, antitumor activity [4]: approximately 10 fold
CC(=O)N[C@@H]1[C@@H](O)[C@H](O)[C@@H](CO)O[C@H]1n1cc(CNc2cc3c4c(ccc5c4c2C(=O)N(CCCN(C)C)C5=O)C(=O)N(CCCN(C)C)C3=O)nn1 [Compound 2, β-glcNAc-NDI] | > 630 µmol/kg and > 607 mg/kg |  |  |  | 
Cc1ccc(C(=O)Nc2ccc(S(=O)(=O)O)c3cc(S(=O)(=O)O)cc(S(=O)(=O)O)c23)cc1NC(=O)c1cccc(NC(=O)Nc2cccc(C(=O)Nc3cc(C(=O)Nc4ccc(S(=O)(=O)O)c5cc(S(=O)(=O)O)cc(S(=O)(=O)O)c45)ccc3C)c2)c1 [suramin, reference compound] |  |  | 38 ± 3 |  | 
Cc1oc2nc1-c1nc(co1)-c1nc(co1)-c1nc(co1)-c1nc(co1)-c1nc(co1)C1=NC(CS1)c1nc-2c(C)o1 (centres unmarked) [telomestatin] |  |  |  |  | IC50 (P. falciparum [5]): 35 µM
C[n+]1ccc(-c2c3nc(c(-c4cc[n+](C)cc4)c4ccc([nH]4)c(-c4cc[n+](C)cc4)c4nc(c(-c5cc[n+](C)cc5)c5ccc2[nH]5)C=C4)C=C3)cc1 [TMPyP4, reference compound] |  |  |  |  | IC50 [6]: > 25000 nM; IC50 (P. falciparum [5]): 5 µM
C[C@H]1O[C@@H](n2cc(CNc3cc4c5c(ccc6c5c3C(=O)N(CCCN(C)C)C6=O)C(=O)N(CCCN(C)C)C4=O)nn2)[C@H](O)[C@@H](O)[C@@H]1O [Compound 3, β-6dglc-NDI] | 170 µmol/kg and 154 mg/kg |  |  |  | 
CCCNc1cc2c3c(ccc4c3c1C(=O)N(CCCN(C)C)C4=O)C(=O)N(CCCN(C)C)C2=O [Compound 7, NDI-prop] | 330 µmol/kg and 178 mg/kg | 10.6 | 9 ± 1 | 40.0 | 
CN(C)CCCN1C(=O)c2ccc3c4c(c(NCc5cn([C@@H]6O[C@H](CO)[C@@H](OC7O[C@H](CO)[C@@H](O)[C@H](O)[C@H]7O)[C@H](O)[C@H]6O)nn5)cc(c24)C1=O)C(=O)N(CCCN(C)C)C3=O.O=C(O)C(F)(F)F.O=C(O)C(F)(F)F (stereo partly drawn) [Compound 4, β-malt-NDI] | 190 µmol/kg and 206 mg/kg | 2.2 | 99 ± 10 | 20.6 | IC50 [6]: 2040 ± 50 nM; SI P. falciparum (P. falciparum [2]; selectivity index IC50(MRC-5)/IC50(parasite)): 5.5; IC50 (L. major promastigotes; Leishmania major, 72 h, read-out: IC50 parasite L. major): 921 ± 51 nM; LC50 at 96 hpf [7]: 190 µM; NOEC (zebrafish embryos): 100 µM
